# In the library only some 2.9% were active in any assay of this set; here they are far more common.
# MEKK3 PB1 HTS – modulators (inhibitors or enhancers) of MEK5 binding to human MEKK3 PB1 domain. Q99759. bead-based flow cytometry, Alexa488-MEK5 binding to MEKK3; actives lie on both sides; 0 = blocked by unlabeled MEK5, 100 = vehicle. binding response (% of control), % at 10 µM. 290,000 tested, 1.4% active;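 active means binding response more than 3 SD above or below the average of its plate-row segment, actives on both sides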;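 further: Alexa488 bead fluorescence after subtracting the streptavidin-only scavenger bead signal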
# MEKK2wt PB1 HTS – raises or lowers MEK5 binding to wildtype human MEKK2 PB1 domain. Q9Y2U5. bead flow cytometry, Alexa488-MEK5 binding to MEKK2 WT; actives lie on both sides. binding response (% of control), % at 10 µM. 290,000 tested, 1.1% active. AID 1531; in the data active means binding response below about 67% or above about 130%
# MEKK2 mut-MEK5 – signal of MEK5 binding to mutant human MEKK2 PB1 domain. bead flow cytometry, Alexa488-MEK5 binding to MEKK2 mutant. percent response, % at 10 µM. 290,000 tested, 0.35% active. AID 1530; in the data active means percent response above about 24%, passing the limit was not always enough
# ATG4B inh – ATG4B (human) cysteine protease inhibition; Q9Y4P1; ATG4B cleavage of LC3-PLA2, NBD-HPC fluorescence, 1 h; inhibition, % at 8.33 µM; 340,000 tested, 0.51% active; in the data active means inhibition above about 40%
# B2AR ag – human beta-2 adrenergic receptor agonism by FAP. P07550. Am2.2-beta2AR cells, FAP receptor internalization, flow cytometry. response, % (test concentration not listed). 340,000 tested, 0.43% active;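 active means response above a set limit, near 3 SD of response in nonfluorescent compounds, cut at about 42% in these data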
# Target sequence (P07550 whole entry, looked up): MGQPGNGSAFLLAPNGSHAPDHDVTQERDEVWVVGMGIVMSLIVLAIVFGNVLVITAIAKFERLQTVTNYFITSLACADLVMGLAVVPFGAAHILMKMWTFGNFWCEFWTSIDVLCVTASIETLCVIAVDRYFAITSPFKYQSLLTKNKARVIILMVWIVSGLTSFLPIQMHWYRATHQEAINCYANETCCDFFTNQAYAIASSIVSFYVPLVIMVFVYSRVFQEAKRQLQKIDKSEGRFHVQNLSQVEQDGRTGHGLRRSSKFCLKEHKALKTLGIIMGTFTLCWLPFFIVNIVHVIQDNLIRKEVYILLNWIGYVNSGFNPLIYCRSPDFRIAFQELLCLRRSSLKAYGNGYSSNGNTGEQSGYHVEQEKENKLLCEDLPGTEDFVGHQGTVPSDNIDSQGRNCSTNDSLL
# Dynein transport – dynein cargo transport inhibition; 3617.4 mouse cells, GR-EGFP nuclear translocation imaging; test concentration mostly 20 µM; stimulated with dexamethasone, 1 µM; hits give low values; z-score, hits read low; 220,000 tested, 0.47% active; AID 1381;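 active means plate z-score of nuclear minus cytoplasmic receptor signal below a set negative limit, without overly bright fluorescence or cell loss, cut at about -3.5 in these data, passing the limit was not always enough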;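 further: z-score of nuclear minus cytoplasmic ring GR-EGFP intensity difference per well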
#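 Medium: Induction medium lacking tetracycline, stripped serum | Probe or stimulus: 1.0 µM final dexamethasone stimulus | Schedule: 48 h induction, then 1 h compound, then 30 min agonist, 37 °C | Signal: Automated 10x imaging of fixed Hoechst-stained cells | Evaluation: Per-cell GR-EGFP intensity, nucleus versus surrounding cytoplasmic ring, well-averaged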
# MEKK2wt confirm – raises or lowers MEK5 binding to wildtype human MEKK2, retest; shares compounds with MEKK3 PB1 HTS; 5,900 tested, 2.4% active; bead flow cytometry, Alexa488-MEK5 binding to MEKK2 WT; actives lie on both sides; binding response (% of control), % at 10 µM; in the data active means binding response below about 16% or above about 210%; inactive means in between
# MEKK2mut-MEK5 – signal of MEK5 binding to mutant human MEKK2, retest. 5,900 tested, 2% active. percent response, % at 10 µM. shares compounds with MEKK3 PB1 HTS. AID 1893. bead flow cytometry, Alexa488-MEK5 binding to MEKK2 mutant; in the data active means percent response mostly above about 71%, no sharp cut-off; inactive means mostly below about 38%;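 further: higher means compound restores mutant binding toward wildtype level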
# MEKK3 confirm – confirmation of inhibitors of MEK5 binding to human MEKK3. shares compounds with MEKK3 PB1 HTS. bead flow cytometry, Alexa488-MEK5 binding to MEKK3; hits give low values. binding response (% of control), % at 10 µM. 5,900 tested, 1.8% active;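 active means binding response below 72% of control, or above a set upper limit, though filed actives all read lower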;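 further: 100% = DMSO only wells and 0% = binding blocked by excess unlabeled MEK5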
# * marks the source's active call; other numbers are inactive results; . = no result given; [ ] = another dose, or the depositor's remark.
SMILES,MEKK3 PB1 HTS,MEKK2wt PB1 HTS,MEKK2 mut-MEK5,ATG4B inh,B2AR ag,Dynein transport,MEKK2wt confirm,MEKK2mut-MEK5,MEKK3 confirm
COc1ccc(-n2cc(CNCc3cccnc3)c(-c3cccc(F)c3)n2)cc1,88,125,16,-2,-14,-0.51,.,.,.
O=C(CN1N=C(c2ccccc2)CCC1=O)NCc1ccccc1,79,72,-17,-1,-3,0.31,.,.,.
COC(=O)c1ccc(S(=O)(=O)N2CCCN(Cc3ccccc3)CC2)n1C,102,101,5,-2,-1,-0.22,.,.,.
COc1ccc(NC(=O)C2CCN(c3nc(C)cc(C)n3)CC2)cc1,2.0*[inhibitor],2.0*[inhibitor],-1,-12,1,-0.25,102,-4,99
CN(Cc1ccc(Cl)cc1)C(=O)COC(=O)c1ccc(-c2ccc(O)cc2)cc1,.,.,.,-8,0,.,.,.,.
CCOCCCNC(=S)NCCCNc1nc2cc3c(cc2cc1C#N)OCO3,1.0*[inhibitor],-4.0*[inhibitor],-18,2,6,-0.73,97,-2,99
CCC(C)n1c(=S)[nH]c2ccccc2c1=O (stereo not drawn),96,91,-12,4,3,-1.3,.,.,.
O=C(CC(c1ccco1)S(=O)(=O)c1ccccc1)c1ccccc1 (stereo not drawn),136*,118,1,8,1,-0.46,98,3,102
NC(=O)COc1ccccc1/C=C1/SC(=O)N(CC(=O)N2CCc3ccccc3C2)C1=O,.,.,.,6,-2,-0.55,.,.,.
NC1=NC[C@H](c2ccccc2)N1CCCCC1CCCCC1,111,146*,11,12,3,1,124,12,105
O=C(Nc1ccc(F)c(Cl)c1)Nc1csc2ccccc12,104,191*,34,28,12,-0.34,164,26,107
Cc1cccc(S(=O)(=O)NC(Cc2c[nH]c3ccccc23)C(=O)O)c1 (stereo not drawn),131*,109,0,7,3,0.12,98,0,100
CN(C)CCCN1c2ccccc2Sc2ccccc21,104,106,8,3,33,0.014,.,.,.
CC(=O)N1CC(=O)N(Cc2ccccc2)/C(=C/c2ccccc2)C1=O,132*,118,4,-10,-2,0.26,97,-4,100
CCc1ccc(Nc2n[n+](-c3ccccc3)c(-c3ccc(C(=O)O)cc3)s2)cc1,100,99,3,-12,-9,.,.,.,.
Cc1cc(N2CCN(C)CC2)nc2ccc(NC(=S)NCCCN3CCc4ccccc4C3)cc12,117,173*,44,-6,28,-0.48,142,25,102
CC(C)(C)C(=O)c1sc2nc(-c3cccs3)cc(C(F)(F)F)c2c1N,94,53*[inhibitor],-9,4,-728,-3.9,102,6,103
Cc1ccccc1OCC(=O)Nc1ccc(S(=O)(=O)Nc2ccccn2)cc1,136*,109,0,-7,5,-1,96,1,100
COc1ccc(C2c3c(ncn(CCN4CCOCC4)c3=N)Oc3ccc4ccccc4c32)cc1OC (stereo not drawn),109,163*,21,-5,13,0.55,153,28,107
Cc1ccc(C(=O)O/N=C(\N)c2ccc(Br)cc2)cc1C,2.0*[inhibitor],1.0*[inhibitor],-15,-14,-6,0.85,102,6,102
Cn1c(=O)oc2cc(S(=O)(=O)N3CCN(c4ccccn4)CC3)ccc21,50*[inhibitor],64,-9,-1,-16,0.084,108,13,111
CC(=O)c1c(O)cc(=O)oc1-c1ccc(C)cc1,.,.,.,-6,-3,.,.,.,.
O=C(NCCO)C(=O)c1c(-c2ccccc2)cc2ccccn12,101,102,-1,-5,6,0.72,.,.,.
CCOP(=O)(OCC)C(Nc1ccccn1)c1ccc(F)cc1 (stereo not drawn),99,117,14,5,-5,-0.28,.,.,.
O=C(O)CN1C(=O)C2(OCCCO2)c2ccccc21,2.0*[inhibitor],2.0*[inhibitor],-25,-2,0,1.5,101,-4,101
SMILES,MEKK3 PB1 HTS,MEKK2wt PB1 HTS,MEKK2 mut-MEK5,ATG4B inh,B2AR ag,Dynein transport,MEKK2wt confirm,MEKK2mut-MEK5,MEKK3 confirm
Cc1ccc(S(=O)(=O)n2ccc3c(OCCOCCNCc4ccc(F)cc4)cccc32)cc1,109,225*,54*,5,29,.,191,60,94
C#CCN1C(=O)C(O)(CC(=O)c2cccc(OC)c2)c2ccccc21 (stereo not drawn),1.0*[inhibitor],1.0*[inhibitor],-18,-17,-2,-0.51,108,6,103
O=C(COC(=O)CNC(=O)c1ccc(Cl)cc1)Nc1ccc(Cl)cc1C(F)(F)F,107,103,0,5,-6,-0.79,.,.,.
COc1ccccc1Cn1c(/C=C/c2ccccc2)nc2ccccc21,82,89,-2,-5,-20,-0.1,.,.,.
CCOC(=O)N1CCN(C(=O)CSc2nc(-c3cccc(C)c3)ns2)CC1,147*,134*,10,-19,-14,0.5,106,12,106
CSc1ccccc1NC(=O)CN(c1cccc(C)c1)S(C)(=O)=O,67*[inhibitor],81,-11,1,-4,-1,98,-7,98
CCOC(=O)Oc1ccc(/C=C2\N=C(C)OC2=O)cc1,102,100,-2,8,8,.,.,.,.
COc1ccc(OC)c(S(=O)(=O)N2CCN(c3ccccc3)CC2)c1,106,103,5,-4,-4,.,.,.,.
C=CCn1c(SCC(=O)N2c3ccccc3Sc3ccccc32)nnc1-c1ccco1,88,89,-26,-2,-4,-0.17,.,.,.
Cc1cc2oc(=O)cc(CN3CCOCC3)c2c(C)c1Cl,106,108,6,-14,-18,.,.,.,.
CCN(CC)c1ccc2nc3c4ccccc4c(=O)cc-3oc2c1,89,53*[inhibitor],-26,-3,.,.,76,-14,96
O=P(Nc1ccccc1)(Nc1ccccc1)c1ccccc1,.,.,.,1,3,.,.,.,.
Cc1ccc(Sc2ccc(CN3CCCC3)cc2[N+](=O)[O-])cc1,98,134,12,2,-5,0.17,.,.,.
Cc1ccc(-n2cc(CNCC3CC(=O)N(C4CC4)C3)c(-c3cccc(C)c3)n2)cc1 (stereo not drawn),105,143*,29,1,11,-0.39,126,12,100
CCCN1C(=O)/C(=C/c2ccc(C)s2)SC1=Nc1ccc(OC)cc1,102,100,-3,0,1,1.2,.,.,.

# Source: PubChem BioAssay (several laboratories)
